The target of assay [1] is T1, Beta-secretase 1 (Homo sapiens, UniProt P56817). Description: Inhibition of human recombinant BACE1 using [acetyl-C(W8044Eu)-EVNLDAEFK-QSY7] as substrate by TR-FRET assay. Put shortly:
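Enzyme (6 nM) incubated with 200 nM europium-labelled TR-FRET substrate in 50 mM NaOAc, 0.005% Triton X-100, pH 4.5; inhibitors in 3.3% DMSO. Time-resolved fluorescence read at excitation 330 nm, emission 615 nm; IC50 from concentration-response curves, mean of at least 3 experiments.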

The target in assay [2] is T1, Beta-secretase 1. Description: Inhibition of BACE1 in human SH-SY5Y cells expressing APP NFEV and wild-type alpha cleavage site assessed as generation of EV40/EV42 by electrochemiluminescence assay. Type of assay: cell-based. Put shortly: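 SHSY5Y cells expressing APP NFEV with wild-type alpha-cleavage site. Compounds started at […], then 3-fold dilutions (10 points). IC50 determined against generation of sAPPb NF and EV40 and EV42 peptides. Run at Merck RL.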

For assay [3], the target named is T1, Beta-secretase 1. Description: Inhibition of BACE1 in HEK293 cells expressing APP NFEV and APP K612V mutant assessed as generation of EV40/EV42 by electrochemiluminescence assay. The class given is cell-based. In a few lines:
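HEK293 cells carrying a proprietary APP construct with modified BACE cleavage sequence (NFEV) and K612V alpha-site mutation. Compounds started at […], then 3-fold dilutions (10 points). IC50 determined against generation of sAPPb NF and EV40 and EV42 peptides. Run at Merck RL.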

In assay [4] the target is T1, Beta-secretase 1. Description: Selectivity ratio of IC50 for BACE1 in human SH-SY5Y cells to IC50 for BACE1 in HEK293 cells. Type of assay: cell-based.

The structures appear in SMILES notation.

T1 sequence (P56817 whole entry): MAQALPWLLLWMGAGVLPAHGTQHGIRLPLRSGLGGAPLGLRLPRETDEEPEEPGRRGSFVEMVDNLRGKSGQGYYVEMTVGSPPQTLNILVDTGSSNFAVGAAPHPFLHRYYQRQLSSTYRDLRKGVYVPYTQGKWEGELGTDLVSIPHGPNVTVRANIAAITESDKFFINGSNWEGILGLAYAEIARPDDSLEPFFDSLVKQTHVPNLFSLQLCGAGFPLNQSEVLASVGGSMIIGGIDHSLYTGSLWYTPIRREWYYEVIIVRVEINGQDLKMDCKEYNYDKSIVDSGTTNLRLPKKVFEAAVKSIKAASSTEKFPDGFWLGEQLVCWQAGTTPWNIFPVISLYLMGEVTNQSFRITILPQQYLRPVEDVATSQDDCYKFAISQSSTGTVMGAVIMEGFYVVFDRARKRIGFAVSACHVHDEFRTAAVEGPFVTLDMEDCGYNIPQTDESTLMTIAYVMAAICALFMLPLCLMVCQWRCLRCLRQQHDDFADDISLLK

As for `O=C1Nc2c(N3CCNCC3)ccc(-c3ccccc3)c2C=N[C@H]1c1ccccc1`, on Beta-secretase 1 [1], the IC50 result is “Not Active”.
Turning to `CC(C)(C)OC(=O)N(Cc1ccccc1)C[C@H](O)c1cccc(NC(=O)c2cccc3ccccc23)c1`, the IC50 is 11 µM at Beta-secretase 1 [2], 4.9 µM on Beta-secretase 1 [1] (read-out: IC50) and over 7 µM on Beta-secretase 1 [3].
Take `CC(C)(C)OC(=O)N(Cc1ccccc1)C[C@@H](O)c1cccc(NC(=O)[C@H](NC(=O)OCc2ccccc2)c2ccccc2)c1`: the IC50 at Beta-secretase 1 [2] is over 100 µM; on Beta-secretase 1 [1] (read-out: IC50), 4.7 µM; on Beta-secretase 1 [3] it was over 10 µM. In addition, the Ratio IC50 at Beta-secretase 1 [4] amounted to 10.
Regarding `CC(C)(C)OC(=O)N1CCN(c2ccc(-c3ccccc3)c3c2NC(=O)[C@H](c2ccccc2)N=C3)CC1`, the IC50 at Beta-secretase 1 [1] (read-out: IC50) is 12.8 µM.
On the same count and under the same terms, then `CC(C)(C)OC(=O)N(Cc1ccccc1)C[C@H](O)c1ccc(C(=O)c2ccccc2)c(NC(=O)[C@@H](NC(=O)OCc2ccccc2)c2ccccc2)c1`, with 14.9 µM.
Regarding `CC(C)(C)OC(=O)N1CCN(c2cccc3c2NC(=O)[C@H](c2ccccc2)N=C3)CC1`, the IC50 entry at Beta-secretase 1 [1] is recorded as “Not Active”.
Regarding `O=C(N[C@H](C(=O)Nc1cccc([C@@H](O)CN[C@H](CO)Cc2ccccc2)c1)c1ccccc1)OCc1ccccc1`, the IC50 at Beta-secretase 1 [1] (read-out: IC50) stood at 7.5 µM.
As to `CC(C)(C)OC(=O)N1CCN(c2ccc(-c3ccccc3)c(C=O)c2NC(=O)[C@@H](NC(=O)OCC2c3ccccc3-c3ccccc32)c2ccccc2)CC1`, the IC50 on Beta-secretase 1 [1] (read-out: IC50) was found to be 14.8 µM.
As for `CC(C)(C)OC(=O)N1CCN(c2ccc(-c3ccccc3)c3c2NC(=O)[C@H](c2ccccc2)NC3)CC1`, the IC50 entry on Beta-secretase 1 [1] is on record as “Not Active”.
As for `CC(C)(C)OC(=O)N(Cc1ccccc1)C[C@H](O)c1ccc(C(=O)c2ccccc2)c(NC(=O)[C@H](NC(=O)OCc2ccccc2)c2ccccc2)c1`, the IC50 on Beta-secretase 1 [1] (read-out: IC50) came out at 18.1 µM.
Regarding `CC(C)(C)OC(=O)N(C[C@H](O)c1cccc(NC(=O)[C@@H](NC(=O)OCc2ccccc2)c2ccccc2)c1)[C@H](CO)c1ccccc1`, the IC50 at Beta-secretase 1 [1] (read-out: IC50) was 9.2 µM.
Still for that read-out and setting: then `CC(C)(C)OC(=O)N1CCN(c2cccc(C=O)c2NC(=O)[C@@H](NC(=O)OCc2ccccc2)c2ccccc2)CC1`, with 14.3 µM; and `CC(C)(C)OC(=O)N(Cc1ccccc1)C[C@@H](O)c1cccc(NC(=O)[C@@H](NC(=O)OCc2ccccc2)c2ccccc2)c1`, with 5.2 µM.
Turning to `CC(C)(C)OC(=O)N(C[C@H](O)c1cccc(NC(=O)[C@@H](NC(=O)OCc2ccccc2)c2ccccc2)c1)[C@H](CO)Cc1ccccc1`, the IC50 at Beta-secretase 1 [1] (read-out: IC50) is 6.4 µM.

For the origin of these results see ChEMBL document CHEMBL3085758, “A stereoselective approach to peptidomimetic BACE1 inhibitors” (Eur J Med Chem, 2013).
